Several values for one entry are separate records, joined by “and”; a condition that tells them apart may be missing. Equal values may be shown once. Read-outs that look alike come from different tables or passages of the source.
How the values were obtained:
cPLA2 [1] = molecular target: T1, cPLA2 (Homo sapiens, UniProt P47712); experiment: cPLA2 activity assay; type: biochemical
T1 sequence (P47712 1-749): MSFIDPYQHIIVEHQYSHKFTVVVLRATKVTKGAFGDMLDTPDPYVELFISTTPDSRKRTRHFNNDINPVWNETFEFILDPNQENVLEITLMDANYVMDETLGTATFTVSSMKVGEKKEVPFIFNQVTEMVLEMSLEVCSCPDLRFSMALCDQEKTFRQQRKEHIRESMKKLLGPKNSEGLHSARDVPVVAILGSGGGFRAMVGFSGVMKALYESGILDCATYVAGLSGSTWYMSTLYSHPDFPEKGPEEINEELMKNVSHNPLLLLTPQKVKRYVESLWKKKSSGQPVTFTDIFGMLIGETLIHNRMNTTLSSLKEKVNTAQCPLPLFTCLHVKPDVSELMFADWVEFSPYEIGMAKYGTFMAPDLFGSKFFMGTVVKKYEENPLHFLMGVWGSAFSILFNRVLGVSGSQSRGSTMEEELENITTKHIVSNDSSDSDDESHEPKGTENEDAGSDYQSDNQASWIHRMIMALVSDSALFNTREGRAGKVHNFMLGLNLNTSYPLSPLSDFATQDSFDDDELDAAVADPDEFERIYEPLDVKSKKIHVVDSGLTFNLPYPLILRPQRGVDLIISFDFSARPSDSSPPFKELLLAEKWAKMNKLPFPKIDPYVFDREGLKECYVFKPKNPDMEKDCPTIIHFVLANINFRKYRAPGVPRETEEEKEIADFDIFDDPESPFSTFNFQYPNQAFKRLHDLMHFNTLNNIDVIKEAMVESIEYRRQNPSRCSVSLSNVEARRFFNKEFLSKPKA
Method in brief: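 Colorimetric cPLA2 assay (commercial kit) on UACC 903 lysate made in Hepes pH 7.4 with 1 mM EDTA. sPLA2 was removed by 30 kDa cutoff filtration and iPLA2 was blocked with bromoenol lactone. Lysate was treated with free or nanoliposomal test compound (0.5–10 μmol/L); DMSO or empty nanoliposome defined 100% activity. Arachidonoyl thio-PC substrate ran for 1 h, then DTNB was added and absorbance read at 414 nm.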

[2] = system: FOM103 normal melanocytes; experiment: MTS cell viability, FOM103; type: cell-based; conditions: Melanocyte, 72 h, read-out: IC50 FOM103
Method in brief: (§1)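 MTS viability assay. Cells were grown at 37°C in humidified 5% CO2: melanoma lines UACC 903 and 1205 Lu (BRAF V600E) or C8161.Cl9 and MelJuSo (BRAF wild type), or normal […]. 5×10³ cells/well were treated 48 h after seeding for 72 h with rising concentrations of free or nanoliposomal test compound (nanoliposomal: 10–100 μmol/L). IC50 came from 3 independent experiments; group values are averages across the lines.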

UACC 903 xenograft = UACC 903 xenograft tumor growth in nude mice; type: in vivo; conditions: for % in-vivo tumor inhibition at day 21 in Nude mice: in DMSO, i.p.
Method in brief: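 Female athymic nude mice aged 3–4 weeks received 1×10⁶ UACC 903 cells in 0.2 mL DMEM/10% FBS subcutaneously above both rib cages. At day 8 (vascularized tumors of 50–75 mm³), mice were randomized (3/group, 2 tumors/mouse) and dosed daily i.p. with free test compound in DMSO (5 or 10 mg/kg) or DMSO vehicle for 3–4 weeks. Tumor dimensions and body weight were taken on alternate days; % inhibition was scored at day 21. Run twice independently.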

[3] = mouse, in vivo
[4] = system: FF2441 normal human fibroblast cell line; experiment: MTS cell viability, FF2441; type: cell-based; conditions: FF2441, 72 h, read-out: IC50 FF2441
Method in brief: as §1

[5] = system: four melanoma cell lines (UACC 903, 1205 Lu, C8161.Cl9, MelJuSo); experiment: MTS cell viability, melanoma cell lines taken together; type: cell-based
Method in brief: as §1

[6] = system: 1205 Lu melanoma cell line; experiment: MTS cell viability, 1205 Lu; type: cell-based; conditions: Homo sapiens, 72 h, read-out: IC50 1205 Lu
Method in brief: as §1

[7] = system: UACC 903 melanoma cell line; experiment: MTS cell viability, UACC 903; type: cell-based; conditions: Homo sapiens, UACC-903, 72 h, read-out: IC50 UACC 903
Method in brief: as §1

cPLA2 [8] = conditions: various in-vitro studies; ref [13], [37]; cited from earlier work
[9] = system: C8161.Cl9 melanoma cell line; experiment: MTS cell viability, C8161.Cl9; type: cell-based; conditions: 72 h, read-out: IC50 C8161.Cl9
Method in brief: as §1

Hemolytic activity = type: cell-based; conditions: human, human erythrocytes, 5% v/v suspension
Method in brief: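 Erythrocytes from fresh EDTA-anticoagulated human blood, separated at 1,500 rpm for 10 min at 4°C using PBS. A 5% v/v suspension in PBS was exposed to free or nanoliposomal test compound (10–40 μmol/L), ethanol or empty liposome (negative controls), or 1% Triton X-100, at 37°C for 60 min. After a 12,000 rpm spin, supernatant A540 was read. % hemolysis = sample A540 / Triton A540 × 100.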

[10] = 14-day repeated dose study to identify the MTD; conditions: for % weight loss at day 14 in Swiss Webster mice: in DMSO, i.p. daily, 14 days
[11] = system: normal cells FOM103 and FF2441; experiment: MTS cell viability, normal cells taken together; type: cell-based; conditions: FF2441, read-out: average IC50 for killing normal FOM103 and FF2441
Method in brief: as §1

For `CCCCC/C=C\C/C=C\C/C=C\C/C=C\CCCC(=O)C(F)(F)F` [ATK, Arachidonyl trifluoromethyl ketone], the IC50 (cPLA2 [1]) was 1.85 µM, the IC50 [2] was 57.9 ± 10.4 µM and the “% in-vivo tumor inhibition at day 21 in Nude mice” value (UACC 903 xenograft; 5 mg/kg body weight) was 12.9 ± 6.30%. The “% in-vivo tumor inhibition at day 21 in Nude mice” value (UACC 903 xenograft; 10 mg/kg body weight) was 32.5 ± 5.73%, the “changes in body weight of tumor-bearing mice” value (UACC 903 xenograft; 5 and 10 mg/kg i.p. daily in DMSO) was “did not show any significant changes in body weight” and the “reduction in tumor volume” value (UACC 903 xenograft; free ATK in DMSO, 5 and 10 mg/kg (MTD) i.p. daily, 3-4 weeks) was “approximately 30%”. For the same compound, the “% weight loss at day 14 in Swiss Webster mice” value (“% weight loss” below) [3] was “Animal mortality occurred”, the IC50 [4] was 63.3 ± 10.3 µM and the “fold more effective at killing melanoma cells than normal cells” value ([5]; average melanoma versus average normal cells) was 3 fold. The IC50 ([5]; read-out: average IC50 for melanoma cells) was 22 µM, the IC50 [6] was 26.1 ± 4.4 µM and the IC50 [7] was 26.3 ± 2.1 µM. For the same compound, the “potency in inhibiting cPLA2 over sPLA2 and iPLA2” value (cPLA2 [8]) was 500 fold, the IC50 [9] was 18.6 ± 3.1 µM and the hemolysis at 60 min (Hemolytic activity) was 2 to 3%. For the same compound, the hemolysis at 60 min, 40 μmol/L (Hemolytic activity) was 2.9%, the “% weight loss” value ([10]; 5 mg/kg body weight) was “No weight loss” and the “% weight loss” value ([10]; 10 mg/kg body weight) was 3.1 ± 3.52%. For the same compound, the “% weight loss” value ([10]; 15 mg/kg body weight) was 14.5% and 14.5 ± 0.95%, the “% weight loss” value ([10]; 20 mg/kg body weight) was “Death in 10 days” and the “% weight loss” value ([10]; 30 mg/kg body weight) was “Death in 8 days”. For the same compound, the MTD at 14 days ([10]; Swiss Webster, mouse, in vivo, ip) was 10 mg/kg and the IC50 [11] was 60 µM.

— article PMC5899023 (Nanomedicine : nanotechnology, biology, and medicine, 2018)
